Test results published in ChEMBL document CHEMBL1146219, “Synthesis and evaluation of novel radioiodinated benzamides for malignant melanoma” (J Med Chem, 2007).
One block for each molecule: values may come before it.

Tests used:
[1] = molecular target: Sigma non-opioid intracellular receptor 1 (Cavia porcellus, UniProt Q60492); test: Displacement of [3H](+)-pentazocine from sigma 1 receptor in guinea pig brain membrane; type: cell membranes
Summary of the method: (§1)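 Guinea pig brain membranes, incubated in duplicate for 2 h at 25 °C in Tris-HCl pH 8.0. Benzamide 10⁻¹⁰ to […] against 2 nM [³H]-(+)-pentazocine (σ₁) or 2 nM [³H]DTG plus 100 nM (+)-pentazocine (σ₂). Nonspecific binding defined with 1 µM haloperidol. GF/B filtration, bound activity by β-scintillation counting, giving IC50 then Ki. Full curves run only where 10⁻⁵ M inhibited >90%.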

[2] = Displacement of [3H]DTG from sigma 2 receptor in guinea pig brain membrane; type: cell membranes, Cavia porcellus; summary of the method: as §1
[3] = Lipophilicity, log P at pH 7.5; type: physicochemical; conditions: buffer
Heart [4] = test: Biodistribution in heart of B16F0 tumor bearing C57BL/6J mouse at 0.37-0.74 MBq, iv after 6 hrs; type: ADME, organism-based; conditions: in vivo
Summary of the method: (§2)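 Female C57BL/6J mice (15-18 g) were given B16F0 cells subcutaneously in the left flank (0.1 mL of 3 × 10⁶ viable cells/mL in Ca²⁺/Mg²⁺-free PBS) at 6-7 weeks and used after ten days. [¹²³I]benzamide (0.37-0.74 MBq, 100 µL, saline) was injected via the tail vein. Groups of n = 5 were killed by CO₂ and cervical dislocation. Organs were weighed and γ-counted, and the carcass was counted too.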

[5] = Biodistribution in melanoma of B16F0 tumor bearing C57BL/6J mouse at 0.37-0.74 MBq, iv after 24 hrs; type: ADME, organism-based, B16-F0; conditions: in vivo; summary of the method: as §2
Blood [6] = test: Biodistribution in blood of B16F0 tumor bearing C57BL/6J mouse at 0.37-0.74 MBq, iv after 24 hrs; type: ADME, organism-based; conditions: in vivo; summary of the method: as §2
Heart [7] = test: Biodistribution in heart of B16F0 tumor bearing C57BL/6J mouse at 0.37-0.74 MBq, iv after 24 hrs; type: ADME, organism-based; conditions: in vivo; summary of the method: as §2
Brain [8] = test: Biodistribution in brain of B16F0 tumor bearing C57BL/6J mouse at 0.37-0.74 MBq, iv after 24 hrs; type: ADME, organism-based; conditions: in vivo; summary of the method: as §2
Blood [9] = test: Biodistribution in blood of B16F0 tumor bearing C57BL/6J mouse at 0.37-0.74 MBq, iv after 1 hr; type: ADME, organism-based; conditions: in vivo; summary of the method: as §2
Brain [10] = test: Biodistribution in brain of B16F0 tumor bearing C57BL/6J mouse at 0.37-0.74 MBq, iv after 6 hrs; type: ADME, organism-based; conditions: in vivo; summary of the method: as §2
[11] = Biodistribution in melanoma of B16F0 tumor bearing C57BL/6J mouse at 0.37-0.74 MBq, iv after 6 hrs; type: ADME, organism-based, B16-F0; conditions: in vivo
Summary of the method: (§3)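 Female C57BL/6J mice (15-18 g) carrying s.c. B16F0 flank tumors (0.1 mL of 3 × 10⁶ viable cells per mL in Ca²⁺/Mg²⁺-free PBS, inoculated at 6-7 weeks, used 10 days later). [¹²³I]tracer 0.37-0.74 MBq in saline, 100 µL, tail-vein i.v. Groups of n = 5 killed at 1-72 h. Organs weighed and γ-counted, carcass activity also counted, values as %ID/g.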

Lung [12] = test: Biodistribution in lung of B16F0 tumor bearing C57BL/6J mouse at 0.37-0.74 MBq, iv after 6 hrs; type: ADME, organism-based; conditions: in vivo; summary of the method: as §2
Liver [13] = test: Biodistribution in liver of B16F0 tumor bearing C57BL/6J mouse at 0.37-0.74 MBq, iv after 6 hrs; type: ADME, organism-based; conditions: in vivo; summary of the method: as §2
Lung [14] = test: Biodistribution in lung of B16F0 tumor bearing C57BL/6J mouse at 0.37-0.74 MBq, iv after 24 hrs; type: ADME, organism-based; conditions: in vivo; summary of the method: as §2
Heart [15] = test: Biodistribution in heart of B16F0 tumor bearing C57BL/6J mouse at 0.37-0.74 MBq, iv after 1 hr; type: ADME, organism-based; conditions: in vivo; summary of the method: as §2
Blood [16] = test: Biodistribution in blood of B16F0 tumor bearing C57BL/6J mouse at 0.37-0.74 MBq, iv after 6 hrs; type: ADME, organism-based; conditions: in vivo; summary of the method: as §2
Liver [17] = test: Biodistribution in liver of B16F0 tumor bearing C57BL/6J mouse at 0.37-0.74 MBq, iv after 1 hr; type: ADME, organism-based; conditions: in vivo; summary of the method: as §2
Kidney [18] = test: Biodistribution in kidney of B16F0 tumor bearing C57BL/6J mouse at 0.37-0.74 MBq, iv after 24 hrs; type: ADME, organism-based; conditions: in vivo; summary of the method: as §2
Kidney [19] = test: Biodistribution in kidney of B16F0 tumor bearing C57BL/6J mouse at 0.37-0.74 MBq, iv after 1 hr; type: ADME, organism-based; conditions: in vivo; summary of the method: as §2
[20] = Biodistribution in melanoma of B16F0 tumor bearing C57BL/6J mouse at 0.37-0.74 MBq, iv after 1 hr; type: ADME, organism-based, B16-F0; conditions: in vivo; summary of the method: as §2
Lung [21] = test: Biodistribution in lung of B16F0 tumor bearing C57BL/6J mouse at 0.37-0.74 MBq, iv after 1 hr; type: ADME, organism-based; conditions: in vivo; summary of the method: as §2
Liver [22] = test: Biodistribution in liver of B16F0 tumor bearing C57BL/6J mouse at 0.37-0.74 MBq, iv after 24 hrs; type: ADME, organism-based; conditions: in vivo; summary of the method: as §2
Kidney [23] = test: Biodistribution in kidney of B16F0 tumor bearing C57BL/6J mouse at 0.37-0.74 MBq, iv after 6 hrs; type: ADME, organism-based; conditions: in vivo; summary of the method: as §2
Brain [24] = test: Biodistribution in brain of B16F0 tumor bearing C57BL/6J mouse at 0.37-0.74 MBq, iv after 1 hr; type: ADME, organism-based; conditions: in vivo; summary of the method: as §2
[25] = Biodistribution in melanoma of B16F0 tumor bearing C57BL/6J mouse at 0.37-0.74 MBq, iv after 48 hrs; type: ADME, organism-based, B16-F0; conditions: in vivo; summary of the method: as §2
Blood [26] = test: Biodistribution in blood of B16F0 tumor bearing C57BL/6J mouse at 0.37-0.74 MBq, iv after 72 hrs; type: ADME, organism-based; conditions: in vivo; summary of the method: as §2
[27] = Biodistribution in melanoma of B16F0 tumor bearing C57BL/6J mouse at 0.37-0.74 MBq, iv after 72 hrs; type: ADME, organism-based, B16-F0; conditions: in vivo; summary of the method: as §3
Liver [28] = test: Biodistribution in liver of B16F0 tumor bearing C57BL/6J mouse at 0.37-0.74 MBq, iv after 48 hrs; type: ADME, organism-based; conditions: in vivo; summary of the method: as §2
Lung [29] = test: Biodistribution in lung of B16F0 tumor bearing C57BL/6J mouse at 0.37-0.74 MBq, iv after 48 hrs; type: ADME, organism-based; conditions: in vivo; summary of the method: as §2
Liver [30] = test: Biodistribution in liver of B16F0 tumor bearing C57BL/6J mouse at 0.37-0.74 MBq, iv after 72 hrs; type: ADME, organism-based; conditions: in vivo; summary of the method: as §2
Kidney [31] = test: Biodistribution in kidney of B16F0 tumor bearing C57BL/6J mouse at 0.37-0.74 MBq, iv after 48 hrs; type: ADME, organism-based; conditions: in vivo; summary of the method: as §2
Heart [32] = test: Biodistribution in heart of B16F0 tumor bearing C57BL/6J mouse at 0.37-0.74 MBq, iv after 72 hrs; type: ADME, organism-based; conditions: in vivo; summary of the method: as §2
Heart [33] = test: Biodistribution in heart of B16F0 tumor bearing C57BL/6J mouse at 0.37-0.74 MBq, iv after 48 hrs; type: ADME, organism-based; conditions: in vivo; summary of the method: as §2
Blood [34] = test: Biodistribution in blood of B16F0 tumor bearing C57BL/6J mouse at 0.37-0.74 MBq, iv after 48 hrs; type: ADME, organism-based; conditions: in vivo; summary of the method: as §2
Brain [35] = test: Biodistribution in brain of B16F0 tumor bearing C57BL/6J mouse at 0.37-0.74 MBq, iv after 48 hrs; type: ADME, organism-based; conditions: in vivo; summary of the method: as §2
Kidney [36] = test: Biodistribution in kidney of B16F0 tumor bearing C57BL/6J mouse at 0.37-0.74 MBq, iv after 72 hrs; type: ADME, organism-based; conditions: in vivo; summary of the method: as §2

Chain of Sigma non-opioid intracellular receptor 1 (Q60492 whole entry): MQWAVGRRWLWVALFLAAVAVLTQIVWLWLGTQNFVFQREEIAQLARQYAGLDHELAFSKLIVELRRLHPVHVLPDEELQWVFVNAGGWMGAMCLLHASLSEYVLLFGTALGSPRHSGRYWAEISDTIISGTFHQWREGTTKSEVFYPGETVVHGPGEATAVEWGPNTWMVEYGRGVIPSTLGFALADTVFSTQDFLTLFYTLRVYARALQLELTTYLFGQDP

Structure (SMILES): CCN(CC)CCNC(=O)c1cc(I)c(NC(C)=O)cc1OC
- Ki [1]: 1650 nM
- Ki [2]: > 100000 nM
- logD [3]: 1.54

Structure (SMILES): CCN(CC)CCNC(=O)c1cc(I)c(NS(C)(=O)=O)cc1OC
- Ki [1]: 800 nM
- Ki [2]: 45000 nM
- logD [3]: 0.82

Structure (SMILES): COc1cc(NC(C)=O)c(I)cc1C(=O)NCCCCN(C)C(C)C
- Ki [1]: 5200 nM
- Ki [2]: 5400 nM
- logD [3]: 0.75

Other lines, results leading:

- Drug uptake (Heart [4]): 0.93 % ID/g
- Drug uptake [5]: 9.2 % ID/g
- Drug uptake (Blood [6]): 0.04 % ID/g
- Drug uptake (Heart [7]): 0.49 % ID/g
- Drug uptake (Brain [8]): 0.15 % ID/g
- Drug uptake (Blood [9]): 1 % ID/g
- Drug uptake (Brain [10]): 0.46 % ID/g
- Drug uptake [11]: 11.7 % ID/g
- Drug uptake (Lung [12]): 4.7 % ID/g
- Drug uptake (Liver [13]): 9.2 % ID/g
- Drug uptake (Lung [14]): 1.44 % ID/g
- Drug uptake (Heart [15]): 3.1 % ID/g
- Drug uptake (Blood [16]): 0.21 % ID/g
- Drug uptake (Liver [17]): 17.1 % ID/g
- Drug uptake (Kidney [18]): 1.2 % ID/g
- Drug uptake (Kidney [19]): 10.6 % ID/g
- Drug uptake [20]: 5.9 % ID/g
- Drug uptake (Lung [21]): 17.8 % ID/g
- Drug uptake (Liver [22]): 5.4 % ID/g
- Drug uptake (Kidney [23]): 3.2 % ID/g
- Drug uptake (Brain [24]): 1 % ID/g
Structure (SMILES): O=C(NC1CCN(CCO)CC1)c1ccc([123I])cc1

- Drug uptake (Heart [4]): 0.31 % ID/g
- Drug uptake [5]: 5.2 % ID/g
- Drug uptake (Blood [6]): 0.08 % ID/g
- Drug uptake (Heart [7]): 0.12 % ID/g
- Drug uptake (Brain [8]): 0.01 % ID/g
- Drug uptake (Blood [9]): 0.98 % ID/g
- Drug uptake (Brain [10]): 0.02 % ID/g
- Drug uptake [25]: 3.4 % ID/g
- Drug uptake [11]: 8.5 % ID/g
- Drug uptake (Blood [26]): 0.06 % ID/g
- Drug uptake (Lung [12]): 0.4 % ID/g
- Drug uptake [27]: 2.2 % ID/g
- Drug uptake (Liver [28]): 0.51 % ID/g
- Drug uptake (Liver [13]): 2.3 % ID/g
- Drug uptake (Lung [29]): 0.07 % ID/g
- Drug uptake (Lung [14]): 0.09 % ID/g
- Drug uptake (Heart [15]): 0.79 % ID/g
- Drug uptake (Blood [16]): 0.35 % ID/g
- Drug uptake (Liver [30]): 0.28 % ID/g
- Drug uptake (Liver [17]): 9 % ID/g
- Drug uptake (Kidney [18]): 0.08 % ID/g
- Drug uptake (Kidney [31]): 0.04 % ID/g
- Drug uptake (Kidney [19]): 2.3 % ID/g
- Drug uptake [20]: 9.6 % ID/g
- Drug uptake (Lung [21]): 1.3 % ID/g
- Drug uptake (Heart [32]): 0.18 % ID/g
- Drug uptake (Liver [22]): 1.1 % ID/g
- Drug uptake (Heart [33]): 0.07 % ID/g
- Drug uptake (Kidney [23]): 0.44 % ID/g
- Drug uptake (Brain [24]): 0.13 % ID/g
- Drug uptake (Blood [34]): 0.03 % ID/g
- Drug uptake (Brain [35]): 0.01 % ID/g
- Drug uptake (Kidney [36]): 0.06 % ID/g
Structure (SMILES): CCN(CC)CCNC(=O)c1cc([123I])c(NC(C)=O)cc1OC

- Ki [1]: 650 nM
- Ki [2]: > 100000 nM
- logD [3]: 1.95
Structure (SMILES): CCN(CC)CCNC(=O)c1cc(I)c(NS(=O)(=O)c2ccc(C)cc2)cc1OC

- Ki [1]: 1300 nM
- Ki [2]: 1000 nM
- logD [3]: 2.46
Structure (SMILES): CCCN(CCC)CCCCNC(=O)c1ccc(I)cc1
